In series [1] the test system is Plasmodium falciparum. The experiment in a line: Antimalarial activity against Plasmodium falciparum D6 by [3H]hypoxanthine uptake. The series is classed as functional, organism-based. Put shortly: (§1)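 Cultured P. falciparum clones tested, parasite-specific [3H]hypoxanthine incorporation measured; zero-drug wells set as 100% incorporation. IC50 (50% inhibition of incorporation) fitted by nonlinear regression; pure compounds with IC50 < 10 µg/mL counted as active. Extract values expressed in µg/mL.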

Series [2] is described as follows: Cytotoxicity against human KB cells by SRB assay. Type of series: cell-based. The following applies: read-out: ED50 (the source's name). An outline of the steps: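 Human oral epidermoid carcinoma KB cells stained with sulforhodamine B; ED50 from nonlinear regression of percent survival against compound concentration. ED50 of 50 µM or above taken as noncytotoxic; extract values in µg/mL.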
For orientation: In SRB staining, fixed cells bind dye roughly in proportion to their protein.

A short description of series [3]: Selectivity index, ratio of ED50 for human KB cells to IC50 for Plasmodium falciparum D6. The series is classed as functional. An outline of the steps: (§2)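 Selectivity index computed as ED50 in KB cells (SRB survival assay) divided by IC50 against the P. falciparum clone from [3H]hypoxanthine incorporation, both fitted by nonlinear regression.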
Series [4] concerns Plasmodium falciparum. Nature of the series: Antimalarial activity against Plasmodium falciparum W2 by [3H]hypoxanthine uptake. The series is classed as functional, organism-based. Put shortly: as §1
A short description of series [5]: Selectivity index, ratio of ED50 for human KB cells to IC50 for Plasmodium falciparum W2. The series is classed as functional. Put shortly:
as §2

Here are results for six molecules from ChEMBL document CHEMBL1157285, “Antimalarial compounds from Grewia bilamellata” (J Nat Prod, 2006).

Regarding `COC1=CC(=O)C=C(OC)C1(O)CC(C)=O`, the IC50 with Plasmodium falciparum [1] came to 42.2 µM; with Plasmodium falciparum [4] it was 23 µM. In series [2], the CC50 came out at 169 µM. Further, the “Selectivity Index” value in series [3] came out at 4; in series [5], 7.3.

As for `CC(C)(O)[C@@H]1CC[C@]2(C)CC[C@]3(C)[C@H](CC[C@@H]4[C@@]5(C)CC[C@@H](O)C(C)(C)[C@@H]5CC[C@]43C)[C@@H]12`, the IC50 with Plasmodium falciparum [1] came to 19.8 µM; with Plasmodium falciparum [4], 19.1 µM. Also, in series [2], the CC50 was > 90 µM. For the same molecule, the “Selectivity Index” value in series [3] is listed as >4.5; in series [5] it was >4.7.

Take `CCN(CC)CCCC(C)Nc1ccnc2cc(Cl)ccc12` (stereo unspecified) [CHLOROQUINE]: the CC50 in series [2] came out at 30.8 µM.

`COc1cc([C@@H]2Oc3cc(/C=C/CO)cc(OC)c3O[C@H]2CO)cc(OC)c1O` [NITIDANIN]: the IC50 turned out to be 21.2 µM with Plasmodium falciparum [1] and 18.4 µM in the series on Plasmodium falciparum [4]. Besides, the CC50 in series [2] is > 99 µM. The “Selectivity Index” value in series [3] is listed as >4.6; in series [5], >5.4.

With `CC1(C)CC[C@]2(C(=O)O)CC[C@]3(C)C(=CC[C@@H]4[C@@]5(C)C[C@@H](O)[C@H](O)C(C)(C)[C@@H]5CC[C@]43C)[C@@H]2C1` [MASLINIC ACID], the IC50 turned out to be 21.1 µM in the series with Plasmodium falciparum [1] and 8.6 µM in the series with Plasmodium falciparum [4]. In series [2], the CC50 was found to be 51.5 µM. For the same molecule, the “Selectivity Index” value worked out at 2.4 in series [3] and 5.9 in series [5].

For `COc1cc([C@@H]2Oc3cc4ccc(=O)oc4cc3O[C@H]2CO)cc(O)c1O` [GREWIN], the values for the IC50 in the series with Plasmodium falciparum [1] and in the series with Plasmodium falciparum [4] were 11.2 µM and 5.5 µM, respectively. The CC50 in series [2] was > 108 µM. The “Selectivity Index” value in series [3] is reported as >9.6; in series [5], >19.7.

What is called IC50 is the point on the concentration scale where inhibition reaches its midpoint. Lower therefore signals inhibition by little substance.
